A short description of series [1]: Toxicity in CD1 mouse assessed as acute pain at 80 mg/kg/day, ip administered thrice weekly and measured at day 10. In kind it is organism-based. To be noted: in vivo, 72 h, time 3 day. The procedure, abridged:
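Male CD-1 mice, four per group, given 80 mg/kg in PBS IP three times weekly; vehicle DMSO. Mice were euthanized when toxicity signs appeared, otherwise at day 10. Body weight was recorded at first and last dosing days. Non-fasted cardiac blood was taken after euthanasia for an automated hematology analyzer.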

The target in series [2] is Heat shock protein beta-1 (Homo sapiens) (UniProt P04792). The series can be described thus: Inhibition of HSP27 in human U87 cells assessed as downregulation of androgen receptor by Western blot analysis. The series is classed as cell-based. To be noted: dose 25-100 nM. Put shortly:
(§1)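 Cells were treated in six-well plates (with or without MG132 where stated), then lysed in RIPA with protease inhibitors. 50 μg protein was run on 10% SDS-PAGE and transferred to PVDF. Membranes were blocked in 5% milk/TBS-T, probed with AR or AR-V7 antibodies overnight at 4 °C, and detected by chemiluminescence. Densitometry was used; n = 3.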
(In general: Immunoblotting shows a protein as a band on a membrane.)

For series [3] the target is unchanged. The series can be described thus: Inhibition of HSP27 in human U87 cells assessed as reduction in AR expression level at 50 to 100 nM by Western blot analysis. The series is classed as cell-based. To be noted: dose 50-100 nM. Put shortly: as §1
The target is the same in series [4]. The series can be described thus: Inhibition of HSP27 in human T98G cells assessed as reduction in wild type AR expression level at 50 to 100 nM in presence of MG132 by Western blot analysis. The series is classed as cell-based. To be noted: dose 50-100 nM. Put shortly: as §1
For series [5] the target is unchanged. Description: Inhibition of HSP27 in human T98G cells assessed as reduction in AR-V7 expression level at 50 to 100 nM in presence of MG132 by Western blot analysis. In kind it is cell-based. The following applies: dose 50-100 nM. The procedure, abridged: as §1
Series [6] has as its system U-87MG ATCC. Description: Downregulation of PSA mRNA expression in human U87 cells at 25 nM incubated for 12 hrs by qRT-PCR analysis. In kind it is functional, cell-based. Put shortly:
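T98G and U87 cells, 2 × 10^5 per well, adhered overnight and were treated at 25 nM for 12 h. RNA was extracted with RiboZol and DNase I-treated. AR, PSA and NKX3.1 were measured by real-time PCR, normalized to 18S by 2−ΔΔCt, three replicates per cDNA.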

Series [7] concerns U-87 MG. Description: Antitumor activity against human U87 cells xenografted in nude mouse assessed as reduction in tumor weight at 20 mg/kg, ip administered thrice weekly for 14 days by vernier caliper method. The following applies: U-87MG ATCC, time 14.0 day. In kind it is functional, organism-based. The procedure, abridged: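 Male NCRNU nude mice, 5–6 weeks, 5 × 10^6 U87 cells in PBS injected subcutaneously into left and right flank (n = 4 mice, 8 tumors per group). Dosing began near 50 mm3: 20 mg/kg in PBS IP or oral, three times weekly for 14 days, vehicle DMSO. Calipers three times weekly, V = 2/3·d1·d2²; tumors weighed after CO2 euthanasia.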

Series [8] in a line: Dissociation constant, pKa of the compound. In kind it is physicochemical.

Calls of active or inactive are those of the source. The rule behind the calls is not given here.

The source of these data is ChEMBL document CHEMBL4706680, “Small-Molecule HSP27 Inhibitor Abolishes Androgen Receptors in Glioblastoma” (J Med Chem, 2021).

Chain of Heat shock protein beta-1 (Homo sapiens) (P04792 whole entry): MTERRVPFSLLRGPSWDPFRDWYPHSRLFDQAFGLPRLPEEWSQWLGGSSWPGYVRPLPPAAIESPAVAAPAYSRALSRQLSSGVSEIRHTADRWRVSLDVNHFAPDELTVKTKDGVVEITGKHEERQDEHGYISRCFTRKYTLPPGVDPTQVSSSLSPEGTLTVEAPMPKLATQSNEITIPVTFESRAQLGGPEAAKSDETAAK

The pKa is the pH at which an ionisable group is half protonated. Read a high pKa as a group that holds its proton tightly. For `COc1ccc(C(=O)Nc2ccc(NS(C)(=O)=O)c(OCc3cc(OC)ccc3OC)c2)cc1`, the Activity result in series [1] is reported as “Non-Toxic”. In addition, the inhibition result in series [2] was “Dose-dependent effect”. In addition, the inhibition entry in series [3] and in series [6] was “Active” throughout. Moreover, the inhibition entry in series [4] and in series [5] was “inactive” in each case. In series [7], the result was Active. In series [8], the pKa is 8.65.
